This note sets out measurements from ChEMBL document CHEMBL1130064, “Substituted N-phenylisothioureas: potent inhibitors of human nitric oxide synthase with neuronal isoform selectivity” (J Med Chem, 1997).

Data set [1] concerns the target T1, Nitric oxide synthase, inducible (Homo sapiens, UniProt P35228). Briefly: Inhibitory activity against human inducible nitric oxide synthase (iNOS). Summed up: (§1)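 Purified human enzymes were used, with iNOS purified from the DLD-1 colorectal adenocarcinoma line. Percent inhibition was measured at three or more inhibitor concentrations and converted to inhibition constants (Ki).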

Data set [2] has as its target T2, Nitric oxide synthase 1 (Homo sapiens, UniProt P29475). Nature of the data set: Inhibitory activity against human neuronal nitric oxide synthase in brain (nNOS). It is filed as tissue-based.
The target of data set [3] is T3, Nitric oxide synthase 3 (Homo sapiens, UniProt P29474).
T3 sequence (P29474 whole entry): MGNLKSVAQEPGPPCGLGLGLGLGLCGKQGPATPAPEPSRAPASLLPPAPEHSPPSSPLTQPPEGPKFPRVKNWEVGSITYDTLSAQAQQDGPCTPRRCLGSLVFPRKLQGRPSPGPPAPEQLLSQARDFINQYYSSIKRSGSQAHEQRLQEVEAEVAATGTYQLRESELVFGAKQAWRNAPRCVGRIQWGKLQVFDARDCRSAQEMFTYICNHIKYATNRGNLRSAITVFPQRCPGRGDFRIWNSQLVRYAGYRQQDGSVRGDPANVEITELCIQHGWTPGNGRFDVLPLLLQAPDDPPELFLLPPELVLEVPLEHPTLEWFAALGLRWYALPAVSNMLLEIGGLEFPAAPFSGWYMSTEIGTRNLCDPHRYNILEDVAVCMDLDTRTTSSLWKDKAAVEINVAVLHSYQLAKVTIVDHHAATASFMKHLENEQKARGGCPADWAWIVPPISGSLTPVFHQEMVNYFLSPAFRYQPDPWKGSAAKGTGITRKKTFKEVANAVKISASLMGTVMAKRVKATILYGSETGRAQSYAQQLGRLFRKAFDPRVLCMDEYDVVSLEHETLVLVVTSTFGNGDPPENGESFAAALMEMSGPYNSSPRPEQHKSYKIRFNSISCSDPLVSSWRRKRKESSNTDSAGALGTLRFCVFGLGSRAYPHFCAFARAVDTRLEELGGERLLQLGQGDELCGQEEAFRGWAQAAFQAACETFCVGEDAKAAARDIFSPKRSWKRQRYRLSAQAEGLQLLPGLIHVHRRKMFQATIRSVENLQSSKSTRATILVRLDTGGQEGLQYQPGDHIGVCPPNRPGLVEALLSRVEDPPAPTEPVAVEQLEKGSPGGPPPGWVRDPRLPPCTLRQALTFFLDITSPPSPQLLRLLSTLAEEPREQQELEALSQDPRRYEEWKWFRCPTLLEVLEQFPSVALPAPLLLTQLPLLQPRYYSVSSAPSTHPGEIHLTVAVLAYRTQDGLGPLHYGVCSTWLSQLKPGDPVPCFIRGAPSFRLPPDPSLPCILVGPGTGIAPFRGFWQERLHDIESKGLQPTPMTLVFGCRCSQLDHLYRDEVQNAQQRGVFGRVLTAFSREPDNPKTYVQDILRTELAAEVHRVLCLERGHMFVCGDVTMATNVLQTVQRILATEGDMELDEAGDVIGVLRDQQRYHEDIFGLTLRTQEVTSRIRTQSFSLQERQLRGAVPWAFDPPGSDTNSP
Briefly: Inhibitory activity against human vascular endothelial nitric oxide synthase. The method, boiled down: as §1

Data set [4] has as its target T1, Nitric oxide synthase, inducible. Nature of the data set: Percent inhibition of Human inducible Nitric Oxide Synthase (iNOS) at a concentration of 25 uM. As to conditions: at 25 µM. The method, boiled down:
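Human iNOS purified from the DLD-1 colorectal adenocarcinoma cell line. Percent inhibition of the enzyme was measured with test compound present.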

The target in data set [5] is T4, Nitric oxide synthase 3 (Homo sapiens) (UniProt P29474).
T4 sequence (whole entry): T3 sequence (P29474 whole entry)
Briefly: Percent inhibition of human Vascular Endothelial nitric oxide synthase at a concentration of 25 uM. As to conditions: at 25 µM.

The nature of data set [6]: Michaelis-Menten constant was determined. It is filed as ADME. Summed up: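 Human nNOS conversion of L-arginine to L-citrulline was measured over a range of arginine with inhibitor at 0, 150 and 300 nM. Velocities were fitted to V = Vmax[S]/{[S] + Km(1 + [I]/Ki)} to give Km.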
Data set [7] can be described thus: The half life was determined. It is filed as ADME.
Data set [8] in a line: Clearance was determined. It is filed as ADME, organism-based. The conditions noted are these: in vivo.
The target in data set [9] is T2, Nitric oxide synthase 1. Briefly: Percent inhibition of human Neuronal nitric oxide synthase in brain (nNOS) at a concentration of 25 uM. It is filed as tissue-based. As to conditions: at 25 µM.
The target in data set [10] is T2, Nitric oxide synthase 1. Nature of the data set: Percent inhibition of human Neuronal nitric oxide synthase at a concentration of 25 uM. As to conditions: at 25 µM.

T1 sequence (P35228 whole entry): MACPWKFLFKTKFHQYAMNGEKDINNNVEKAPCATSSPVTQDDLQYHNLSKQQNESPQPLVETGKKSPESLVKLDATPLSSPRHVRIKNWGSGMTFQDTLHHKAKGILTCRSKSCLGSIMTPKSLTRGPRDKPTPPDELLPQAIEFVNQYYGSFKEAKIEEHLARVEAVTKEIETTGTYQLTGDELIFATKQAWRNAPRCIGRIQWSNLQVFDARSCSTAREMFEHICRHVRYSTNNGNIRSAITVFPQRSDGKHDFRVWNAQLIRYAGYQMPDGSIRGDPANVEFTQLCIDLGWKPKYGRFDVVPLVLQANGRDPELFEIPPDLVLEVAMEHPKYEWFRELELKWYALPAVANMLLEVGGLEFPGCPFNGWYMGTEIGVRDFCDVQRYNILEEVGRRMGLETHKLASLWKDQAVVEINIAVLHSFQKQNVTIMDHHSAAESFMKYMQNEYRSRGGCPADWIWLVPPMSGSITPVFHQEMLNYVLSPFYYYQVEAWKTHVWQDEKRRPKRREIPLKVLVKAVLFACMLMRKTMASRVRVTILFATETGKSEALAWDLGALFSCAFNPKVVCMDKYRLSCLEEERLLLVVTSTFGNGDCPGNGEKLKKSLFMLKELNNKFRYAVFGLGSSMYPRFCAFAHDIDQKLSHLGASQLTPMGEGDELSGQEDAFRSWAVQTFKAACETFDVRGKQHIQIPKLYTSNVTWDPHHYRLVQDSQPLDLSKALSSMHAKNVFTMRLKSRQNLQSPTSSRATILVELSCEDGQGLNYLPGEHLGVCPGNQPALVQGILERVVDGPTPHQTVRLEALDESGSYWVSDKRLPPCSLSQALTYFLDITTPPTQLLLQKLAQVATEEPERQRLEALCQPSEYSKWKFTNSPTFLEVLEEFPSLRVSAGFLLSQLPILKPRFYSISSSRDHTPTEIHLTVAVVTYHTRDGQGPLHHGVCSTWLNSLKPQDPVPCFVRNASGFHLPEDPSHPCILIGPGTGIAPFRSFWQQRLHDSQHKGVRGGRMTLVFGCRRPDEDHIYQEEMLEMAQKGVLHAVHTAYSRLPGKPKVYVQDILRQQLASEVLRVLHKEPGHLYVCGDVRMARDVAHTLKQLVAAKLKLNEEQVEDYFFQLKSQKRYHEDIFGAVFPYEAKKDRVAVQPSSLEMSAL
T2 sequence (P29475 whole entry): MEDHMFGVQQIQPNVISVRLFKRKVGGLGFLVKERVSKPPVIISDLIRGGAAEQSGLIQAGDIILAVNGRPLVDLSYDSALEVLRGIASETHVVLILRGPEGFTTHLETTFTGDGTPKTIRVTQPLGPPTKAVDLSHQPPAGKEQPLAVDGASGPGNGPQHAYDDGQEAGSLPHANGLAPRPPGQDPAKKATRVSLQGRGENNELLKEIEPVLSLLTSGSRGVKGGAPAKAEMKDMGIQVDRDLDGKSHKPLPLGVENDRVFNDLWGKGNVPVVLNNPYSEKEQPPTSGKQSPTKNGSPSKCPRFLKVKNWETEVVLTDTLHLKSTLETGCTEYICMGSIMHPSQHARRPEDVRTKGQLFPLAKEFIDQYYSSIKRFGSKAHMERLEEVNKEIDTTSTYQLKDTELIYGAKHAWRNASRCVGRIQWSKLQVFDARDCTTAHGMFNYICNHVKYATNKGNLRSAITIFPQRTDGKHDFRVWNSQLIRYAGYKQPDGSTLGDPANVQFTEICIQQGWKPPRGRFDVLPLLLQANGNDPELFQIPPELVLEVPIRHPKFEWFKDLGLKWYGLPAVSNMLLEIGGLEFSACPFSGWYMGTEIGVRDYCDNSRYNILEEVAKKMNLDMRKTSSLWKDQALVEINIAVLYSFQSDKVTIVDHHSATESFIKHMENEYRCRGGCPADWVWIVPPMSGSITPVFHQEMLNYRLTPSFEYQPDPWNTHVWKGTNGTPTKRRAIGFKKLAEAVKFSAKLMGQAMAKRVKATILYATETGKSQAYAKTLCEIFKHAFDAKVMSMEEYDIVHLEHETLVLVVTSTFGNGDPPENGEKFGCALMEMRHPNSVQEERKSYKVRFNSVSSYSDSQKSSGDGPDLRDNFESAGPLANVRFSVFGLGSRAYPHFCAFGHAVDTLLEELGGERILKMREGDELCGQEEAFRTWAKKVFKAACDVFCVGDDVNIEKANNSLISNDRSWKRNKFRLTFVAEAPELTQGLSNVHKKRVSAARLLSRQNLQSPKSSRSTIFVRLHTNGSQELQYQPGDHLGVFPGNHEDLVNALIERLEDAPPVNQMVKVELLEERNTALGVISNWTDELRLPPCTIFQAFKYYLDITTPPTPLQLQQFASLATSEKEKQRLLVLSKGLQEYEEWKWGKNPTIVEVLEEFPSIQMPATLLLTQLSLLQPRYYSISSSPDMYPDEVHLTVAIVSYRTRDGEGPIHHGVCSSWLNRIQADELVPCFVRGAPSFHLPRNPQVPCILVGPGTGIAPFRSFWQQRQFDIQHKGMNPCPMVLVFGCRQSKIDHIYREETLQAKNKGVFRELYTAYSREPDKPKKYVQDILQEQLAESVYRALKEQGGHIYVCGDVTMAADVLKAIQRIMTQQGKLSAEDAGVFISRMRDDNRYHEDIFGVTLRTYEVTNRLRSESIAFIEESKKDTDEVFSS

One may read the Ki as the dissociation constant of the complex between target and ligand, obtained from inhibition or displacement. Lower therefore signals a stronger hold on the target. `CCSC(=N)Nc1ccc([N+](=O)[O-])cc1`: the values for the Ki in data set [1], in [2] and in [3] were 54 µM, 0.66 µM and 9.1 µM, respectively.

One may read the inhibition as the drop in the measured response relative to a control, in per cent. With `CCSC(=N)Nc1ccc(C(=O)O)cc1`, the inhibition was found to be 0% in data set [4] and 14% in data set [5]. The compound also had a Ki in data set [2] of 58 µM.

As to `CSC(=N)Nc1ccc(C(F)(F)F)cc1`, the inhibition in data set [4] amounted to 0%. Moreover, the Ki in data set [2] came to 4.6 µM; in data set [3] it was 31 µM.

Consider `CSC(=N)Nc1ccc([N+](=O)[O-])cc1`, for which the inhibition in [4] amounted to 0%. Further, the Ki in [2] amounted to 3.3 µM; in [3], 17 µM.

For the compound `CCSC(=N)Nc1cccnc1`, the Ki in data set [1] came out at 23 µM; in [3], 7 µM.

`CCSC(=N)Nc1ccccc1C(F)(F)F`: the Ki in [3] is 18 µM.

`CCSC(=N)Nc1ccc(Cl)cc1`: the Ki in data set [1] was determined as 4.2 µM; in data set [2] it was 0.14 µM; in data set [3], 0.9 µM.

As to `CCSC(=N)Nc1ccc(OC(F)(F)F)cc1`, the Ki in data set [1] was 55 µM; in data set [2] it was 0.7 µM; in [3], 17 µM.

With `CC(C)SC(=N)Nc1ccc(C(F)(F)F)cc1`, the inhibition in [4] and in data set [5] was 0% in each case. Besides, the Ki in data set [2] was found to be 29 µM.

Turning to `CSC(=N)Nc1ccc(Cl)cc1`, the Ki in data set [1] turned out to be 42 µM; in [2] it was 0.57 µM; in [3], 2.6 µM.

With `CCOC(=O)c1ccc(NC(=N)SCC)cc1`, affinity in data set [1] was put at a Ki of 63 µM.

The Km is the concentration of substrate that gives half-maximal velocity. Take `CCSC(=N)Nc1ccc(C(F)(F)F)cc1.Cl`: the Km in data set [6] was found to be 2 µM. Moreover, the figures for the half-life in [7] (read-out: T1/2 alpha) and in data set [7] (read-out: T1/2 beta) were 4 min and 31 min, respectively. The same compound had a Ki in [1] of 37 µM. For the same compound, the Clearance in [8] turned out to be 93.3 mL/min/kg.

As for `CCSC(=N)Nc1ccccc1`, the Ki in data set [1] was 0.87 µM; in data set [2] it was 0.12 µM; in [3], 0.4 µM.

With `CCSC(=N)Nc1ccccn1`, the results for the Ki in data set [1] and in [3] were 23 µM and 17 µM, respectively.

Regarding `N=C(Nc1ccc(C(F)(F)F)cc1)SCc1ccccc1`, the inhibition was determined as 11% in [9], 0% in data set [4] and 0% in data set [5].

Regarding `CCCCSC(=N)Nc1ccc(C(F)(F)F)cc1`, the inhibition in [4], in data set [10] and in data set [5] was 0% throughout.

As to `CCSC(=N)Nc1ccccc1C(C)C`, the Ki in data set [2] was 1.1 µM.

As for `CCSC(=N)Nc1ccncc1`, the Ki was 22 µM in [1], 0.8 µM in [2] and 16 µM in [3].

On to `CCCSC(=N)Nc1ccc(C(F)(F)F)cc1`, for which the inhibition in data set [4] is 4%; in data set [5], 0%. Affinity in data set [2] was put at a Ki of 64 µM.

Regarding `CCSC(=N)Nc1ccc(C(C)C)cc1`, the Ki in [1] came to 25 µM.
